Peptide text beside a SMILES is read from it.
target: Calcitonin gene-related peptide type 1 receptor (Homo sapiens, UniProt Q16602); experiment: CGRP1 receptor affinity on human neuroblastoma cells SK-N-MC, which selectively express the human CGRP1 receptor.
Procedure, shortened: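 SK-N-MC membranes (cells grown in DMEM, detached with PBS/0.02% EDTA, homogenized, pellet in Tris buffer pH 7.40 with 1% BSA, 0.1% bacitracin, stored -80 °C) diluted 1:10 in assay buffer (50 mM Tris, 150 mM NaCl, 5 mM MgCl2, 1 mM EDTA, pH 7.40).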

Sequence of Calcitonin gene-related peptide type 1 receptor (Q16602 whole entry): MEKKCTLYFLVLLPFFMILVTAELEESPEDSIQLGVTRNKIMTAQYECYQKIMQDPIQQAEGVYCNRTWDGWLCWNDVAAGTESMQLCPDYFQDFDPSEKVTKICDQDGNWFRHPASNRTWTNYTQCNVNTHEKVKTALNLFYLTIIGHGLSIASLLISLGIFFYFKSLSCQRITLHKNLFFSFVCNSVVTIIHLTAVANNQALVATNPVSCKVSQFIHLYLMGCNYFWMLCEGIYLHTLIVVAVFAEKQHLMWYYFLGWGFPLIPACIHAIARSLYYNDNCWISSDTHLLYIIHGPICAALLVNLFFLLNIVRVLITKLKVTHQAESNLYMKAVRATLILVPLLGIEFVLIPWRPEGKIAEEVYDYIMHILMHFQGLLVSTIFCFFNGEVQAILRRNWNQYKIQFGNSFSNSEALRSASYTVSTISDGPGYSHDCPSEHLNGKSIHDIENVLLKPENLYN

Compound	IC50
CC(C)[C@H](NC(=O)[C@@H](N)Cc1ccc(O)cc1)C(=O)N1CCC[C@H]1C(=O)N[C@H](C(=O)N[C@@H](CC(N)=O)C(=O)N[C@@H](C(=O)NCC(=O)N[C@@H](CO)C(=O)N[C@@H](CCC(=O)O)C(=O)N[C@@H](C)C(=O)N[C@@H](Cc1ccccc1)C(=O)O)C(C)C)[C@@H](C)O	No displacement
H-YSEAF-OH	No displacement
C[C@H](NC(=O)[C@H](CCC(=O)O)NC(=O)[C@@H](N)Cc1ccc(O)cc1)C(=O)N[C@@H](Cc1ccccc1)C(=O)O (H-YEAF-OH)	No displacement
H-YVPTNVGSEA-OH	No displacement
H-YVPTNV-OH	No displacement
